# Assay outcomes: PubChem, Johns Hopkins Ion Channel Center
# Kir21 block = inhibitors of mouse Kir2.1 inward-rectifier potassium channel; P35561; HEK293-Kir2.1, FluxOR thallium flux fluorescence; hits give low values; B-score at 10 µM; hit rate 0.85% among 310,000;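 active means fluorescence ratio B-score at or below minus 3 SD of library scores, with starting-brightness B-score within 2 SD, cut at about -4.2 in these data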;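 further: channel flux triggered by added potassium and thallium sulfate stimulus; B-score of peak minus minimum fluorescence over baseline after thallium stimulus; more negative B-score means stronger Kir2.1 block with less thallium influx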
# KCNK9 inh-1 = human KCNK9 channel inhibition | Q9NPC2 | HEK293 KCNK9, FluxOR thallium flux fluorescence; hits give low values | B-score at 10 µM | hit rate 1.2% among 310,000 | AID 488922;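 active means ratio B-score over 3 SD below the library mean, with starting fluorescence within 5 SD of its mean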;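 further: negative B-score means less thallium flux so channel inhibition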
# hERG protect = shields human hERG channel from block by proarrhythmic agents; Q12809; AID 1511; CHO-hERG, FluxOR thallium flux, dofetilide IC70 present; hit rate 0.51% among 310,000; activation (rescue from dofetilide block), less the hit threshold, % at 10 µM;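 active means activation above the mean of controls blocked by dofetilide plus 5 SD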;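 further: thallium influx through hERG after potassium depolarization seen as dye fluorescence rise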
# Target sequence (Q12809 whole entry, looked up): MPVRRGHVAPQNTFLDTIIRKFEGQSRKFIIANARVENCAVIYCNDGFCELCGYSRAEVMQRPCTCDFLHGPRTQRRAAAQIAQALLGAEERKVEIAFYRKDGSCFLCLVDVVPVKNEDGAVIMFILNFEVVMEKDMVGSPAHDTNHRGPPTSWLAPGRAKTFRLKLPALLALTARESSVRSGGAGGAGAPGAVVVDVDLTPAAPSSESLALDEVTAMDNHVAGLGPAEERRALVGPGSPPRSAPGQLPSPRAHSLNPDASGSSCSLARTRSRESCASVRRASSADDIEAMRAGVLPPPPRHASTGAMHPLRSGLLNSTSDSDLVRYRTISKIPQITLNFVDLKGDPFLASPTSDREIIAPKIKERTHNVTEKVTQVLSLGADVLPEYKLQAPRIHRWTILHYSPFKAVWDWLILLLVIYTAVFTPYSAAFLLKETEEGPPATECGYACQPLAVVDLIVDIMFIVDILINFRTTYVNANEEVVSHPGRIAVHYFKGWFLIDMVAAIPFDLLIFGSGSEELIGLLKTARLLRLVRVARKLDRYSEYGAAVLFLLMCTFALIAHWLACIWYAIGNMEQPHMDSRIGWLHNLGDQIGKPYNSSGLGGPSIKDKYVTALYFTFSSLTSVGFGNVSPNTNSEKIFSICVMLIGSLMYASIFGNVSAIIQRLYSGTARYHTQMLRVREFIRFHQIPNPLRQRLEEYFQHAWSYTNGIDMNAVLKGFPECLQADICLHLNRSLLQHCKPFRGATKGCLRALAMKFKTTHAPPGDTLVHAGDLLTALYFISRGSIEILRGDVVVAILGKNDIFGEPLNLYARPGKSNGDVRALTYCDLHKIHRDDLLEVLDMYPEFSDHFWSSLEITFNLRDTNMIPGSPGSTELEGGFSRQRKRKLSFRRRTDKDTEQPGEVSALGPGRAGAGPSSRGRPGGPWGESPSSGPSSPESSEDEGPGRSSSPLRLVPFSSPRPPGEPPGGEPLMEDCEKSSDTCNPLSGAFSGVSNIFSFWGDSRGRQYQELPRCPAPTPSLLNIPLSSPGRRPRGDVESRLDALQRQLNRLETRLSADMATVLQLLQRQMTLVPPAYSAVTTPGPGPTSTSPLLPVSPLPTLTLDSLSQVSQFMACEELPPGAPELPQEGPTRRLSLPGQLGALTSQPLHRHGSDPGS
# KCNQ1 act = human KCNQ1 channel potentiation or activation; P51787; B-score at 10 µM; CHO-K1 KCNQ1, thallium flux FluxOR fluorescence; hits give high values; hit rate 0.35% among 310,000;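 active means fluorescence ratio B-score, a plate-corrected score, at least three library SD, with initial intensity B-score within 5 SD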
#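 System: CHO-K1 cells stably expressing KCNQ1 / Medium: assay buffer for compound exposure, DMSO matched across wells / Reagent: thallium- and potassium-containing depolarizing buffer / Compound: one concentration, matched DMSO / Incubation: 20 min compound pretreatment at room temperature / Measured by: kinetic FluxOR fluorescence, 10 s baseline plus 110 s post-stimulus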
# KCNQ1 block = blocks the human KCNQ1 potassium channel. CHO-K1 KCNQ1, FluxOR thallium flux fluorescence; hits give high values. B-score at 10 µM. hit rate 1.3% among 310,000;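 active means compounds whose thallium flux B-score, printed positive for inhibition, exceeds three library SD while starting fluorescence stays within three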;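 further: channel opened by potassium depolarization with thallium stimulus after 20 min compound exposure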
# KCNK3 block = human KCNK3 channel inhibition, primary screen; O14649; CHO-KCNK3 thallium flux, FluxOR fluorescence; hits give low values; B-score at 10 µM; hit rate 0.84% among 340,000; AID 602410;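 active means B-score under library mean minus 4 SD, starting fluorescence ratio at most library mean plus 5 SD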;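 further: more negative B-score means stronger inhibition of thallium flux through KCNK3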
# hERG ctr = blocks human hERG, in counter-screen for Kir2.1 inhibitors | shares compounds with Kir21 block | hERG-expressing cells, thallium flux | inhibition, % at 10 µM | hit rate 20% among 320 | AID 2236;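 further: host cells are CHO cells stably expressing hERG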
# KCNK9 inh-2 = selectivity of Kir2.1 inhibitors: effect on human KCNK9 | shares compounds with Kir21 block | KCNK9-expressing cells, ion flux inhibition | inhibition, % at 10 µM | hit rate 5% among 320 | AID 2329
# Kir2-1 patch inh = mouse Kir2.1 inward rectifier channel inhibition; hit rate 71% among 320; shares compounds with Kir21 block; inhibition, % at 25 µM; Kir2.1 cells, automated patch-clamp current inhibition
# KCNQ1 block val = reconfirmed blocker of the human KCNQ1 potassium channel. shares compounds with KCNQ1 block. KCNQ1 cell line, FluxOR thallium flux fluorescence. inhibition, % at 10 µM. hit rate 93% among 1,600;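 active means primary screen active, with duplicate mean exceeding buffer control mean plus 3 SD of buffer wells, cut at about 28% in these data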;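 further: 0% = buffer control ratio and 100% = XE991 inhibitor control ratio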
# CHO Tl flux = KCNQ1 inhibitor counter-screen hit in parental CHO cells; shares compounds with KCNQ1 block; parental CHO-K1, FluxOR thallium flux fluorescence ratio; hits give low values; zero means no signal rise above baseline; fluorescence ratio (Tl flux) at 10 µM; hit rate 21% among 1,600; AID 588366;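 active means mean of duplicate thallium-flux fluorescence ratios in parental host cells more than 5 SD below the buffer control mean, cut at about 0.38 in these data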;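 further: ratio is peak minus minimum fluorescence divided by baseline fluorescence; actives read low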
# KCNQ2 inh = selectivity of KCNQ1 inhibitors: inhibition of rat KCNQ2 channel; hit rate 71% among 1,600; KCNQ2 cells, FluxOR thallium flux fluorescence; inhibition, % at 10 µM; shares compounds with KCNQ1 block; AID 651746;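 active means mean percent inhibition of the KCNQ2 thallium signal more than 5 SD above the buffer-only control wells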;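 further: KCNQ2 expressed in CHO cells; 0% = buffer control wells and 100% = XE-991 inhibitor control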
# KCNQ1-KCNE1 inh = selectivity of KCNQ1 inhibitors: inhibition of human KCNQ1/KCNE1 channel; shares compounds with KCNQ1 block; KCNQ1/KCNE1 cells, FluxOR thallium flux fluorescence; inhibition, % at 10 µM; hit rate 77% among 1,600;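 active means mean percent inhibition of duplicate wells above the buffer-only control mean plus 3 SD of those controls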;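 further: 0% = buffer only wells and 100% = XE-991 inhibitor control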
# KCNK9 block conf = confirmation of human KCNK9 potassium channel inhibitors. shares compounds with KCNK9 inh-1. HEK293 KCNK9 cells, FluxOR thallium flux fluorescence. inhibition, % at 10 µM. hit rate 43% among 4,900. AID 492992;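 active means thallium signal inhibited by more than 5 SD of the compound-free buffer control wells, on both duplicate plates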;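 further: 0% = assay buffer control wells without compound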
# Kir2-1 spec = mouse Kir2.1 off-target activity of KCNK9 modulators; inhibition, % at 10 µM; shares compounds with KCNK9 inh-1; Kir2.1 cells, FluxOR thallium flux fluorescence; hit rate 4% among 4,900;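 active means thallium signal drop more than 5 SD beyond the mean of the no-compound control wells, seen in both duplicate plates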;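 further: signal is fluorescence rise after thallium addition divided by baseline fluorescence; plate controls were assay buffer only for no effect and full block by chlorpromazine control for full effect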
# KCNK9 uninduced = second check of KCNK9 modulator effects in non-induced HEK293 cells. FluxOR thallium flux. hit rate 40% among 4,900. shares compounds with KCNK9 inh-1. inhibition, % at 10 µM;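 active means thallium signal drop beyond 5 SD of the untreated control mean, on both duplicate plates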;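 further: plate controls were buffer only IC0 wells for no effect and SID17386958 at its maximal inhibitory level for full effect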
# The depositor's hits bear a star; i = inactive; . = no result given; + = active, no number. Only some compounds are listed: those with a hit (about 3.7% of all), similar ones and a draw of the others. Unless noted, how the calls were made is not given here.
SMILES,Kir21 block,KCNK9 inh-1,hERG protect,KCNQ1 act,KCNQ1 block,KCNK3 block,others
CN1/C(=C\C=C2C(=O)NC(=S)NC2=O)C(C)(C)c2ccccc21,-2.07,i,-8.2,i,i,i,
CN(C(=O)Oc1cccc2ccccc12)C1C=CCC1 (centres undefined),.,.,.,.,.,i,
Cc1ccc(N2C(=O)NC(=O)/C(=C\c3cnc(-c4ccccc4)nc3)C2=O)cc1,-0.26,i,-7.6,i,i,i,
CCOP(=S)(OCC)c1ccc(N(C)C)cc1,-0.02,i,1.1,9*,i,i,
Cc1ccc(CN2CCN(Cc3ccccc3F)CC2)cc1,-10.7*,i,-8.8,i,i,i,hERG ctr=i;KCNK9 inh-2=i;Kir2-1 patch inh=57.8%*
CCCCCSc1cc(OC)c(CCN(C)C)cc1OC,-6.32*,i,-11.1,i,i,i,hERG ctr=57.0%*;KCNK9 inh-2=i;Kir2-1 patch inh=56.3%*
CC(=O)c1cn(CCCOc2ccccc2)c2ccccc12,-4.63*,i,-15.9,i,i,i,
CCC(=O)c1ccc(OCC(=O)N2CCN(CC(=O)Nc3ccccc3C(F)(F)F)CC2)cc1,.,.,.,.,.,i,
COc1cc(OC)c(OC)cc1CNC(C)C(O)c1ccccc1 (centres undefined),0.21,i,-9.9,i,i,i,
CCN1CCN(Cc2ccc(C)cc2)CC1,1.86,i,-4.5,i,i,i,
COc1cc(OC)c(OC)cc1CNCCc1cccc(F)c1,-0.94,i,-4.1,i,i,i,
CC(CCc1ccccc1)NC(C)C(O)c1ccc(O)cc1 (centres undefined),-1.61,i,-4.9,i,i,i,
c1cncc(CNCCN2CCNCC2)c1,.,.,.,.,.,i,
CCc1ccc(CNCCc2c[nH]c3ccccc23)cc1,-14.6*,i,-9.7,i,i,i,hERG ctr=53.0%*;KCNK9 inh-2=i;Kir2-1 patch inh=60.5%*
O=c1cc(C(F)(F)F)c2cc3c4c(c2o1)CCCN4CCC3,-10.8,i,-15.8,i,37*,i,KCNQ1 block val=+;CHO Tl flux=0.0225*;KCNQ2 inh=i;KCNQ1-KCNE1 inh=i
CN(C)CCOC(=O)c1cn(Cc2ccccc2)c2ccccc12,-7.02*,i,-3.2,i,i,i,hERG ctr=53.0%*;KCNK9 inh-2=i;Kir2-1 patch inh=33.3%*
C#C[C@]1(O)CCC2C3C(=O)C=C4C(Cl)=CCC[C@]4(C)C3CC[C@@]21C (some centres undefined),.,.,.,.,.,i,
CC(NCc1cccc(Cl)c1Cl)C(O)c1ccccc1 (centres undefined),-16.2*,i,-4.7,i,i,i,
CN(C)C(=S)SSC(=S)N(C)C,-1.91,i,-40.9,i,16*,i,KCNQ1 block val=0.0;CHO Tl flux=0.552;KCNQ2 inh=i;KCNQ1-KCNE1 inh=i
COC(=O)C1=C(c2ccc(-c3ccccc3)c(F)c2)C[C@@H]2CC[C@H]1N2C(=O)NCCOc1ccccc1Cl,.,.,.,.,.,i,
CCOP(=O)(C#CC(C)(C)C)C(O)(c1ccccc1)C(F)(F)F (centres undefined),-4.35*,i,-14.7,i,i,i,
CCCCCCn1c(=O)c(C(=O)Nc2ncccc2O)c(O)c2ccccc21,1.14,i,-5.7,i,7*,i,KCNQ1 block val=58.5*;CHO Tl flux=0.43;KCNQ2 inh=62.0%*;KCNQ1-KCNE1 inh=50.0%*
O=[N+]([O-])c1oc2ccc3ccccc3c2c1CCO,.,.,.,.,.,i,
O=C1CC23c4ccccc4N4C(=O)CC5OCC=C6CN1C2CC6C5C43 (centres undefined),.,.,.,.,.,i,
CCc1ccc(CN2CCN(Cc3ccc(SC)cc3)CC2)cc1,-7.15*,i,-7.6,i,i,i,hERG ctr=60.0%*;KCNK9 inh-2=i;Kir2-1 patch inh=15.4%*;KCNK9 block conf=i;Kir2-1 spec=60.0%*;KCNK9 uninduced=i
SMILES,Kir21 block,KCNK9 inh-1,hERG protect,KCNQ1 act,KCNQ1 block,KCNK3 block,others
C=CCn1c(O)c(C=Nc2ccc(F)cc2)c(=O)[nH]c1=O,1.08,i,-9.6,i,i,i,
CC1(C)OC(c2ccccc2)=C/C(=C/C=C2C(=O)NC(=S)NC2=O)O1,-3.29,i,-17.8,i,15*,.,KCNQ1 block val=82.0*;CHO Tl flux=0.341*;KCNQ2 inh=i;KCNQ1-KCNE1 inh=i
C[n+]1c(-c2ccccc2)cc(-c2ccc(Cl)cc2)cc1-c1ccccc1,-3.24,i,-23.2,i,i,i,
Cc1nc2ccccc2c(=O)n1-c1ccncc1,-0.01,i,-10.6,i,i,i,
NC(Cc1ccccc1)c1nn[nH]n1 (centres undefined),.,.,.,.,.,i,
COc1ccc(CNCCc2cccc(F)c2)c2ccccc12,-18.2*,i,-11.4,i,i,.,
CCOc1ccc(Cl)cc1CNCCc1ccccc1F,-8.94*,i,-5.0,i,i,i,hERG ctr=i;KCNK9 inh-2=i;Kir2-1 patch inh=52.4%*
Cc1cccc(CCNCc2cc3cccc(C)c3[nH]c2=O)c1,-6.86*,i,-3.2,i,i,i,hERG ctr=i;KCNK9 inh-2=i;Kir2-1 patch inh=33.1%*
Fc1ccc(C(OCCN2CCCC2)c2ccc(Br)cc2)cc1 (centres undefined),-8.38*,i,-18.0,i,i,i,hERG ctr=70.0%*;KCNK9 inh-2=i;Kir2-1 patch inh=i
